Compound activity (PubChem BioAssay)
FLuc stim CS: affects firefly luciferase, flagging false hits in luciferase stimulation screens; 200,000 tested, under 10 active; AID 1027; ATPlite luciferase biochemical, luminescence, 10 min; 0 = ATP-free wells, 1 = DMSO control; activation factor at 10 µM; P08659;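 active means luciferase activation factor, scaled between plate controls, of at least 2 with compound at 10 µM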
Target sequence (P08659 whole entry, looked up): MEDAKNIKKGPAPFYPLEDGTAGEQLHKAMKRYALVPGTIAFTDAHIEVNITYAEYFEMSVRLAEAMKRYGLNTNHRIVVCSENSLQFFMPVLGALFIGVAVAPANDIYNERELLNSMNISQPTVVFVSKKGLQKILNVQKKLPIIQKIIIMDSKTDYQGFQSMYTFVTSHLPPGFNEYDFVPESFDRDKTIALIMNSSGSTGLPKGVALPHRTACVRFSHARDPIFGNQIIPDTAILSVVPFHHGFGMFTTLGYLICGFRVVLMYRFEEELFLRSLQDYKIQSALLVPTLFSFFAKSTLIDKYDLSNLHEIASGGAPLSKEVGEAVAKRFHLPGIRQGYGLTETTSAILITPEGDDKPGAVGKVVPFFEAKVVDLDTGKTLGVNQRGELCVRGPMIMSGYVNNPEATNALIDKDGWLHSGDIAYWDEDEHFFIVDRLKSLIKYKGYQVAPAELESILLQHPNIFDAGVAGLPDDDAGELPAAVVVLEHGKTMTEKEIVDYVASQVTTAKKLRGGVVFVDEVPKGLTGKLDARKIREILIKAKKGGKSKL
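Assay system: Luciferase/luciferin detection reagent, cell-free biochemical luciferase assay / Read-out: luciferase activation / Benchmarks: No-ATP low control, compound-free enzyme-plus-ATP high control / Medium: PBS buffer for ATP / Detection: luminescence measurement of luciferase light output / Schedule: 10 min at ambient temperature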
FLuc inhib CS: counter-screen for luciferase assay inhibitors: firefly luciferase inhibition; 200,000 tested, 1.5% active; inhibition, % at 10 µM; ATPLite firefly luciferase biochemical luminescence, 10 min; P08659;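 active means inhibition above about 50% when tested at 10 µM, limit read from the data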
APP 5'UTR act: activates APP 5'UTR luciferase reporter; SH-SY5Y APP 5'UTR luciferase reporter, luminescence; zero percent = DMSO vehicle wells; activation, % at 2 µM; 190,000 tested, 1% active; AID 1276;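 active means activation above a set limit, based on mean plus 3 SD of controls, cut at about 140% in these data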
NF-kB neuron act: compounds increasing NF-kB expression in human neuronal cells | NF-kB reporter expression; stronger effect = higher value | fold change at 12.5 µM | 190,000 tested, 1.6% active | AID 1239; in the data active means fold change above about 3.3
STAT1 act: activators of IFN-gamma induced STAT1 signaling. 200,000 tested, 2.6% active. NIH 3T3 STAT1-luciferase reporter, luminescence; 100% = IFN-gamma alone, no compound. activation (% of control), % at 5.5 µM;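 active means activation above the screen-wide mean activation plus 3 SD, cut at about 130% in these data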;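 further: raw ratio to IFN-gamma control signal so 100% means no change and 0% no light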
Pf gamet viab: inhibitors of late stage P. falciparum gametocyte viability. P. falciparum stage V gametocytes, ATP luminescence, 24 h. inhibition, % at 10.9 µM. 150,000 tested, 0.065% active. AID 743093;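 active means inhibition above the mean plus 3 SD of compounds within the control limits, set per campaign, cut at about 38% in these data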;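 further: 0% = DMSO wells and 100% = medium only without gametocytes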
STAT1 act conf: confirmation of STAT1 signaling activators. shares compounds with STAT1 act. NIH 3T3 STAT1-luciferase reporter, IFN-gamma potentiation, luminescence; 100% = IFN-gamma EC80 alone, no compound. activation (% of control), % at 5.7 µM. 1,200 tested, 97% active. AID 1262;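 active means activation above a set limit carried over from the earlier primary STAT1 screen, cut at about 140% in these data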;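 further: simple ratio to median IFN-gamma plus DMSO wells so 0% means no light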
NFkB act STAT1ct: NF-kappaB activation in STAT1 activator counter-screen | shares compounds with STAT1 act | HEK293T NF-kB luciferase reporter, TNF-alpha stimulated, luminescence; 100% = TNF-alpha with vehicle only | activation (% of control), % at 5.7 µM | 1,200 tested, 43% active | AID 1306;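 active means activation above the mean of solvent-only control wells plus 3 SD, set per campaign, cut at about 130% in these data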;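 further: TNF-alpha given at a submaximal dose yielding about 80% of full reporter signal; values are well signal over median control so 100% means no change and 0% no light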
STAT3 act STAT1c: counter-screen for STAT1 activators: human STAT3 activation | shares compounds with STAT1 act | U3A cells STAT3-luciferase reporter, IL-6, luminescence; cells lack STAT1; 100 = IL-6 alone, no compound effect | activation (% of control), % at 5.7 µM | 1,200 tested, 46% active | AID 1316;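 active means activation above the solvent-only control well mean plus 3 SD, set per plate batch, cut at about 110% in these data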;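 further: 0% = no luminescence and 100% = median IL-6 plus DMSO wells; higher means more STAT3 reporter activation so hits are non-selective activators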
The depositor's hits bear a star; . = not tested or not shown. A selection: hits, their analogues and other compounds. The true share with any hit is near 3.5%.

SMILES	FLuc stim CS	FLuc inhib CS	APP 5'UTR act	NF-kB neuron act	STAT1 act	Pf gamet viab	STAT1 act conf	NFkB act STAT1ct	STAT3 act STAT1c
CC(C)(C)c1ccc(C(=O)Nc2ccc([N+](=O)[O-])cn2)cc1	0.9	9.2	131.1	2.2	151.2*	18.0	212.9*	135.5*	98.5
CCOC(=O)c1ccc2nc(NC(C)=O)sc2c1	0.9	7.6	79.5	2.79	160.6*	6.8	167.9*	123.7	108.7
Clc1ccc2nc(N3CCCCC3)sc2c1	0.7	26.4	173.0*	4.87*	166.0*	-12.5	207.5*	137.9*	104.4
CC1CCN(C(=O)c2[nH]cnc2C(=O)Nc2ccccc2)CC1	.	.	.	.	.	-5.8	.	.	.
Cc1cc(Cl)c(S(=O)(=O)N2CCN(c3ccc(F)cc3)CC2)cc1OCC(=O)NC1CCCCC1	1.1	-7.3	-40.9	0.87	83.8	-32.9	.	.	.
COc1ccc(Nc2nc(-c3cccs3)cs2)cc1	0.6	42.4	105.1	2.29	182.1*	.	213.9*	151.1*	121.9*
CN(C)S(=O)(=O)c1cccc(C(=O)Nc2ccccc2)c1	1	3.5	0.2	1.3	105.7	-2.8	.	.	.
Oc1sc(C=Nc2ccccc2)c2ccccc12	0.9	10.2	153.3*	8.07*	166.0*	-9.5	209.5*	140.7*	107.7
Nc1ccc(-c2nc3ccc(N)cc3s2)cc1	.	.	.	.	.	-16.7	.	.	.
O=C(/C=C/Nc1ccc(Oc2ccccc2Cl)cc1)c1ccco1	0.7	29.2	92.7	6.21*	155.2*	-23.6	177.8*	143.8*	135.1*
S=C(c1ccc(-c2ccccc2Cl)o1)N1CCOCC1	0.7	25.4	35.5	2.51	119.2	.	.	.	.
CCN(Cc1ccccc1)c1ccc(/C=C(\C#N)c2ccccn2)cc1	0.8	21.3	117.3	1.92	167.3*	-21.3	196.7*	142.9*	113.4*
Cc1nc2ccc(NC(=O)c3ccco3)cc2s1	0.7	28.8	68.8	1.11	125.7	.	.	.	.
CC(C)(C)OC(=O)C[C@@H]1C/C=C\C[C@H](CC(=O)N(CCO)Cc2ccccc2)C(=O)N[C@H](Cc2ccccc2)COC1=O	.	.	.	.	.	-30.6	.	.	.
O=c1c2ccccc2nc2c3ccccc3c(Cl)nn12	1	-1.1	-3.9	0.95	95.9	.	.	.	.
COc1cccc(C(=O)Nc2ccc(Oc3nnc(-c4ccccc4)c4ccccc34)cc2)c1	.	.	.	.	.	-10.7	.	.	.
CN(C)C(=O)/C(=C\c1cccc(Oc2ccccc2)c1)NC(=O)c1ccccc1	1	1.8	0.9	1.06	96.9	-21.0	.	.	.
Cc1ccc(Oc2ccc(NC(=O)c3ccco3)cc2)cc1	1	4.5	28.8	1.72	118.6	17.1	.	.	.
COc1ccc(OC)c(N=CC2=C(O)CC(C)(C)CC2=O)c1	1	-3.5	-3.7	0.74	102.4	.	.	.	.
N/C(=N\OC(=O)c1ccco1)c1cccc([N+](=O)[O-])c1	0.6	38.7	38.2	1.41	128.4	-0.6	.	.	.
COC(=O)c1c(-c2cccnc2)csc1NC(=O)c1cc(C)on1	0.6	36.6	130.0	3.13	152.5*	.	202.1*	137.2*	127.5*
Cc1ccc(C(=O)COC(=O)c2ccc(O)cc2)cc1	0.7	32.8	148.7*	6.22*	152.7*	-12.8	169.6*	120.8	121.9*
CCN(CC)CCCNC(=O)c1cc(-c2ccc(Cl)cc2)on1	1.1	-5.6	12.0	1.08	99.2	3.0	.	.	.
Cc1cc(/C=C(\C#N)C(=O)Nc2ccccc2F)c(C)[nH]1	0.8	15.4	147.1*	5.5*	171.6*	3.6	234.7*	140.8*	116.1*
N/C(=N\OC(=O)COc1ccccc1Cl)c1ccccn1	0.7	33.8	201.4*	7.3*	178.0*	12.9	207.4*	139.4*	115.6*
